Assay results published in ChEMBL document CHEMBL4376878, “Potent Thiophene Antagonists of Human Complement C3a Receptor with Anti-Inflammatory Activity” (J Med Chem, 2020).
Active and inactive are the calls of the source. No cut-off for these calls is given here. Residues, ends and D or L forms follow the SMILES beside them.

Key:
[1] = biological target: T1, C3a anaphylatoxin chemotactic receptor (Homo sapiens, UniProt Q16581); experiment: Agonist activity at C3a receptor in human MDM cells assessed as induction of intracellular calcium release measured at 1 sec interval for => 200 secs by Fluo-3 AM dye-based FLIPR assay; assay type: cell-based
T1 sequence (Q16581 whole entry): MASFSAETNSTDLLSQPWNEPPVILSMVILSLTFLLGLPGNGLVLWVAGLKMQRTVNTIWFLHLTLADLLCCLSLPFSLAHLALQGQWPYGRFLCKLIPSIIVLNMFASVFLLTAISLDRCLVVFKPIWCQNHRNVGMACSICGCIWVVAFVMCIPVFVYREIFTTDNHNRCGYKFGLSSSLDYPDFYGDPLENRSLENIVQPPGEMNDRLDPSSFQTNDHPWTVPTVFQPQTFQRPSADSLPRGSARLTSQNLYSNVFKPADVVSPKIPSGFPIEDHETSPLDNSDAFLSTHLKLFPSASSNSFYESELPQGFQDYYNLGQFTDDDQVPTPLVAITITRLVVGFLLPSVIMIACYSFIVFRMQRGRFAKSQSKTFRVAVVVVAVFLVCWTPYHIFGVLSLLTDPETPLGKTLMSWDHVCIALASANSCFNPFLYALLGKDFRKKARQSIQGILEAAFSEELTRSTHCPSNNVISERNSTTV
How it was run: (§1)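 HMDMs were differentiated from CD14⁺ monocytes with M-CSF (100 ng/mL) for 7 days and seeded overnight at 5 × 10⁴ cells/well. Cells were loaded with 4 μM Fluo-3 AM for 1 h at 37 °C, then placed in HBSS with 2.5 mM probenecid and 20 mM HEPES, pH 7.4. Agonist was added on FLIPR and read at ex 495/em 520 nm. EC50 is relative to the maximum from 1 μM C3a; n ≥ 3.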

Rattus norvegicus [2] = experiment: Antiinflammatory activity in Wistar rat model of BR103-induced paw edema assessed as reduction in hind paw swelling at <30 mg/kg, po administered via gavage pretreated for 2 hrs followed by BR103 challenge and measured after 0.5 to 2 hrs by digital caliper method; assay type: functional, organism-based
[3] = biological target: T1, C3a anaphylatoxin chemotactic receptor; experiment: (§2) Antagonist at C3a receptor in human LAD2 cells assessed as inhibition of C3a-induced beta-hexosaminidase release preincubated for 30 mins followed by C3a addition; assay type: cell-based
How it was run: (§3)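 LAD2 mast cells grown with SCF, 1 × 10⁴ cells/well seeded overnight and presensitized overnight with IgE (100 ng/mL). Compounds preincubated 30 min at 37 °C in 0.1 M HEPES pH 7.4, then C3a added and β-hexosaminidase release measured. IC50 is concentration inhibiting 50% of release induced by 100 nM C3a; n ≥ 3.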

[4] = biological target: T2, C3a anaphylatoxin chemotactic receptor (Homo sapiens) (UniProt Q16581); experiment: as §2; assay type: cell-based; how it was run: as §3
T2 sequence (whole entry): T1 sequence (Q16581 whole entry)

[5] = biological target: T1, C3a anaphylatoxin chemotactic receptor; experiment: (§4) Antagonist activity at C3a receptor in human MDM cells assessed as inhibition of C3a-induced intracellular calcium release preincubated for 30 mins followed by C3a addition and measured at 1 sec interval for => 200 secs by Fluo-3 AM dye-based FLIPR assay; assay type: functional, cell-based
How it was run: (§5)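 Macrophages were derived from CD14⁺ monocytes (M-CSF, 7 days) and dye-loaded with 4 μM Fluo-3 AM for 1 h at 37 °C in HBSS/probenecid/HEPES, pH 7.4. Antagonist was preincubated for 30 min at 37 °C before addition of synthetic full-length human C3a (100 nM). FLIPR fluorescence was read at ex 495/em 520 nm. Percent response was plotted against log concentration; n ≥ 3.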

[6] = Volume of distribution in Wistar rat at 1 mg/kg, iv by LC-MS/MS analysis; assay type: ADME, organism-based; details: in vivo
How it was run: (§6)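 Male Wistar rats with jugular vein catheter, fasted overnight; dosed p.o. by gavage in olive oil or i.v. via catheter in 50% DMSO. Blood drawn from conscious unrestrained rats 5 min before dosing, then 5, 15, 30 min and 1–8 h after. Volume replaced with heparinized saline. Rats fed after 4 h sample. n = 3 per route.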

[7] = biological target: T3, C5a anaphylatoxin chemotactic receptor 1 (Homo sapiens) (UniProt P21730); experiment: Antagonist activity at C5a receptor in human MDM cells assessed as inhibition of C5a-induced intracellular calcium release preincubated for 30 mins followed by C5a addition and measured at 1 sec interval for => 200 secs by Fluo-3 AM dye-based FLIPR assay; assay type: functional, cell-based
T3 sequence (whole entry): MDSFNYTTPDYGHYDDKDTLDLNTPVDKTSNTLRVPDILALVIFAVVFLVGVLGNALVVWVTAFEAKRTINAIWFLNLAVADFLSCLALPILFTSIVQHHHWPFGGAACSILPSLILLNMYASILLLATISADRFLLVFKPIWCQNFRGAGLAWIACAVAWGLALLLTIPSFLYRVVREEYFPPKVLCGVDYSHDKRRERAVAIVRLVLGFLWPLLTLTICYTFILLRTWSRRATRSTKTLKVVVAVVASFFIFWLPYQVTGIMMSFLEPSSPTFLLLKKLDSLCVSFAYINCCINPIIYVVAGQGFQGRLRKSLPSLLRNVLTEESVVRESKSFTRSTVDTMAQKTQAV
How it was run: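 HMDMs from CD14+ monocytes after 7 days in M-CSF; 5 × 10⁴ cells/well seeded overnight. Cells loaded 1 h at 37 °C with 4 μM Fluo-3 AM, then washed into HBSS with 2.5 mM probenecid and 20 mM HEPES, pH 7.4. Antagonist preincubated 30 min at 37 °C before C5a. Fluorescence (ex 495/em 520 nm) read every 1 s for ≥200 s.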

[8] = AUC (0 to 8 hrs) in Wistar rat at 10 mg/kg, po by LC-MS/MS analysis; assay type: ADME, organism-based; design: dose 10 mg/kg, time < 8 hr, route oral; details: in vivo; how it was run: as §6
[9] = Clearance in Wistar rat at 1 mg/kg, iv by LC-MS/MS analysis; assay type: ADME, organism-based; details: in vivo; how it was run: as §6
[10] = Elimination half-life in Wistar rat at 1 mg/kg, iv by LC-MS/MS analysis; assay type: ADME, organism-based; details: in vivo, read-out: beta t1/2; how it was run: as §6
[11] = Cmax in Wistar rat at 10 mg/kg, po by LC-MS/MS analysis; assay type: ADME, organism-based; design: dose 10 mg/kg, route oral; details: in vivo; how it was run: as §6
[12] = Stability of the compound in rat plasma at 1 mM measured after 4 hrs by LC-MS analysis; assay type: ADME, cell-free
How it was run: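 Compound added to rat plasma from 1 mM DMSO stock (stock concentration) and incubated at 37 °C. Samples taken at 0, 5, 15, 30, 60, 120 and 240 min, quenched in MeCN/H₂O 9:1, centrifuged and analyzed by LC-MS. Plasma activity checked with SLIGRL-NH₂.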

[13] = Tmax in Wistar rat at 10 mg/kg, po by LC-MS/MS analysis; assay type: ADME, organism-based; details: in vivo; how it was run: as §6
[14] = Stability of the compound in rat liver microsomes assessed as compound degradation at 1 uM preincubated for 5 mins followed by NADPH addition and measured after 1 hr by LC-MS/MS analysis; assay type: ADME, Microsome; details: read-out: Drug degradation
How it was run: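 Compound at 1 μM in 100 mM phosphate buffer pH 7.4 with 0.1% DMSO was mixed with rat liver microsomes and preincubated 5 min at 37 °C before NADPH was added. Samples taken at 0, 5, 15, 30 and 60 min, quenched in MeCN/H₂O 9:1 and analyzed by LC-MS/MS. Microsome activity checked with SLIGRL-NH₂; n = 3.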

Rattus norvegicus [15] = experiment: Antiinflammatory activity in Wistar rat model of BR103-induced paw edema assessed as reduction in hind paw swelling at 10 mg/kg, po administered via gavage pretreated for 2 hrs followed by BR103 challenge and measured after 30 mins by digital caliper method relative to control; assay type: functional; design: scale not given: the % may be the effect or the level left
How it was run: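 Male Wistar rats were given antagonist at 10 mg/kg by oral gavage in olive oil 2 h before intraplantar BR103 (350 μg in 100 μL of 5% DMSO). Sham paws received vehicle; sham and control rats received olive oil only. Paw thickness and width were measured with digital calipers at 0, 0.5, 1 and 2 h after agonist; n = 3 per group.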

[16] = biological target: T2, C3a anaphylatoxin chemotactic receptor (Homo sapiens); experiment: Potency index, ratio of SB290157 IC50 to test compound IC50 for antagonist activity at C3a receptor in human MDM cells; assay type: cell-based
[17] = AUC (0 to 8 hrs) in Wistar rat at 1 mg/kg, iv by LC-MS/MS analysis; assay type: ADME, organism-based; design: time < 8 hr, dose 1 mg/kg, route intravenous; details: in vivo; how it was run: as §6
[18] = biological target: T2, C3a anaphylatoxin chemotactic receptor (Homo sapiens); experiment: Potency index, ratio of SB290157 IC50 to test compound IC50 for antagonist activity at C3a receptor in human LAD2 cells assessed as inhibition of C3a-induced beta-hexosaminidase release; assay type: cell-based
[19] = biological target: T2, C3a anaphylatoxin chemotactic receptor (Homo sapiens); experiment: as §4; assay type: functional, cell-based; how it was run: as §5
[20] = Stability of the compound in rat plasma at 1 mM measured after 10 mins by LC-MS analysis; assay type: ADME, cell-free; details: 1000 µM
[21] = biological target: T1, C3a anaphylatoxin chemotactic receptor; experiment: Partial agonist activity at C3a receptor in human MDM cells assessed as induction of intracellular calcium release at higher concentration measured at 1 sec interval for => 200 secs by Fluo-3 AM dye-based FLIPR assay relative to control; assay type: cell-based; how it was run: as §1
Rattus norvegicus [22] = experiment: Antiinflammatory activity in Wistar rat model of BR103-induced paw edema assessed as reduction in hind paw swelling at 30 mg/kg, po administered via gavage pretreated for 4 hrs followed by BR103 challenge and measured after 30 mins by digital caliper method relative to control; assay type: functional; design: scale not given: the % may be the effect or the level left
How it was run: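 For duration of action, antagonist was given at 30 mg/kg by oral gavage in olive oil at 1, 2, 4, 6, 8 or 12 h before intraplantar BR103 (350 μg/paw) in male Wistar rats. Controls received olive oil 2 h before challenge. Paw thickness and width were measured with calipers at 0 and 0.5 h; n = 3 per group.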

[23] = AUC (0 to 8 hrs) in Wistar rat at 0.5 mg/kg, iv by LC-MS/MS analysis; assay type: ADME, organism-based; design: time < 8 hr, dose 0.5 mg/kg, route intravenous; details: in vivo; how it was run: as §6
[24] = Volume of distribution in Wistar rat at 0.5 mg/kg, iv by LC-MS/MS analysis; assay type: ADME, organism-based; details: in vivo; how it was run: as §6
[25] = biological target: T2, C3a anaphylatoxin chemotactic receptor (Homo sapiens); experiment: Displacement of Eu-DTPA-C3a from Galpha16-coupled C3a receptor (unknown origin) expressed in HEK293 cells measured after 60 mins by time-resolved fluorescence assay; assay type: cell-based
[26] = Clearance in Wistar rat at 0.5 mg/kg, iv by LC-MS/MS analysis; assay type: ADME, organism-based; details: in vivo; how it was run: as §6
[27] = Elimination half-life in Wistar rat at 0.5 mg/kg, iv by LC-MS/MS analysis; assay type: ADME, organism-based; details: in vivo, read-out: beta t1/2; how it was run: as §6

Structure (SMILES) | EC50 ([1]; read-out: EC50) [nM] | EC50 ([1]; read-out: pEC50 (converted)) [nM] | IC50 [3] [nM] | inhibition [4] | IC50 ([5]; read-out: IC50) [nM] | inhibition [7] | AUC(0-t) at 8 h [8] [ng·h/mL] | Cmax [11] [ng/mL] | Stability [12] | Tmax [13] [h] | metabolised at 1 h, 1 µM [14] [%] | Activity (Rattus norvegicus [15]) [%] | Ratio IC50 [16] | Ratio IC50 [18] | other results
N=C(N)NCCC[C@H](NC(=O)COCC(c1ccccc1)c1ccccc1)C(=O)O | > 100000 | > 100000 | 540 | Dose-dependent effect | 1300 to 3800 | – | – | – | – | – | – | – | – | – | Activity (Rattus norvegicus [2]): inactive; IC50 ([5]; read-out: pIC50 (converted)): 3980 nM
Cc1cc(C(c2ccccc2)c2ccccc2)sc1C(=O)N[C@@H](CCCNC(=N)N)C(=O)O | > 100000 | > 100000 | 2 | Dose-dependent effect | 7 | inactive | 90 | 23 | Stable | 4 | 40 | 49 | 100 | 100 | Vd [6]: 0.7 L; clearance [9]: 18 mL/min/kg; half-life [10]: 0.75 h; AUC(0-t) at 8 h [17]: 779 ng·h/mL; inhibition [19]: Dose-dependent effect
CC(C)C[C@H](NC(=O)OC(C)(C)C)C(=O)N[C@@H](C)C(=O)N[C@@H](CCCNC(=N)N)C(=O)O (HELM PEPTIDE1{[CC(C)(C)OC(=O)[*:2]].L.A.R}$$$$V2.0) | – | – | – | – | – | – | – | – | – | – | – | – | – | – | Stability [20]: Unstable
N=C(N)NCCC[C@H](NC(=O)c1ccc(C(c2ccccc2)c2ccccc2)s1)C(=O)O | > 100000 | > 100000 | 4 | Dose-dependent effect | 85 | inactive | 436 | 91 | Stable | 3.5 | 60 | 20 | 15 | 100 | Activity [21]: 30 to 80%; Activity (Rattus norvegicus [22]): <=60%; AUC(0-t) at 8 h [23]: 811 ng·h/mL; Vd [24]: 0.4 L; inhibition [25]: Dose-dependent effect; clearance [26]: 10.3 mL/min/kg; half-life [27]: 0.533 h
